The values that follow come from ChEMBL document CHEMBL5653631, “A Potent and Selective ULK1 Inhibitor Suppresses Autophagy and Sensitizes Cancer Cells to Nutrient Stress” (iScience, 2018).

Each structure is given as a SMILES string.

Assay [1] deals with T1, Dual specificity tyrosine-phosphorylation-regulated kinase 2 (Homo sapiens) (UniProt Q92630).
T1 sequence (whole entry): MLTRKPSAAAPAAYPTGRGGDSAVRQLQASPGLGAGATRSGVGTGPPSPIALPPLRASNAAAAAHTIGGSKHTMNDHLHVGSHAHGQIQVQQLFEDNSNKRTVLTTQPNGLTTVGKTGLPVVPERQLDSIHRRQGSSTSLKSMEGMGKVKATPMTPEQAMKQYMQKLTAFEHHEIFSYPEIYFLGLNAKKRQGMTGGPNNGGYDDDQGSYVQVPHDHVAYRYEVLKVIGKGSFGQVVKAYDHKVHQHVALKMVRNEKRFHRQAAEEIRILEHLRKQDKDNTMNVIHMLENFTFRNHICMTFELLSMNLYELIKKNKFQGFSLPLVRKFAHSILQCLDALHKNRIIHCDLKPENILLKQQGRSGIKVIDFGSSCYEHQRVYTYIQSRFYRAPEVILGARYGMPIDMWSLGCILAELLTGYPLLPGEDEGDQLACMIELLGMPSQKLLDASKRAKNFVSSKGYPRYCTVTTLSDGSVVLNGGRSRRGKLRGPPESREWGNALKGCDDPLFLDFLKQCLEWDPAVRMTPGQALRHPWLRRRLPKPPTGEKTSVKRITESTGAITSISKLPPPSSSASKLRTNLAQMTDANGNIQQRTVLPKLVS
Description: Inhibition of human recombinant DYRK2 at 40 nM in presence of ATP by radiometric assay relative to control.

Assay [2] addresses T2, Tyrosine-protein kinase receptor TYRO3 (Homo sapiens) (UniProt Q06418).
T2 sequence (whole entry): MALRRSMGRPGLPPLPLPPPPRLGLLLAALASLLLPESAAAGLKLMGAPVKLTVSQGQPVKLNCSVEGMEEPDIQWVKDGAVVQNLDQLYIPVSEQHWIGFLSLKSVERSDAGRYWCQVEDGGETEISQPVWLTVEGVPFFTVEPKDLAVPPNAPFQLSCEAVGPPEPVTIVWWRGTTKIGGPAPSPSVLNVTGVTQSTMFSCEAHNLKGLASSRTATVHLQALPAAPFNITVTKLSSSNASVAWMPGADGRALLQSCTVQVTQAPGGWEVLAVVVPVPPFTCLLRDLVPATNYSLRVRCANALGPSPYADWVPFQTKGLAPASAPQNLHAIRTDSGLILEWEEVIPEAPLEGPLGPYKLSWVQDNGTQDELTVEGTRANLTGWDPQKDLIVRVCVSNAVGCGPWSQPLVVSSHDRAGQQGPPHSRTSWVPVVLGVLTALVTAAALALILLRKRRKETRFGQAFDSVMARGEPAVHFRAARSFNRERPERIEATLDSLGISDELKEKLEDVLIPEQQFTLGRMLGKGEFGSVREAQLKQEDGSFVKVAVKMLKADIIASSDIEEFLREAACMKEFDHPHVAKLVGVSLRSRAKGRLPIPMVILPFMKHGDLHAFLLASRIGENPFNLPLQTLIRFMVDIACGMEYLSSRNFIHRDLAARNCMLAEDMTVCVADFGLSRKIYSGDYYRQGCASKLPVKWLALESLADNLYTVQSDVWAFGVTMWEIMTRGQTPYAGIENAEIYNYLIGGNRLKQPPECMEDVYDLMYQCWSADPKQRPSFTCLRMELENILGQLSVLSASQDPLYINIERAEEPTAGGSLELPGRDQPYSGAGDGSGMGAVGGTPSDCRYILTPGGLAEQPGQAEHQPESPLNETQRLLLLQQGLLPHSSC
Description: Inhibition of human recombinant TYRO3 at 500 nM related to control ULK1.

The target in assay [3] is RAC-beta serine/threonine-protein kinase (Homo sapiens) (UniProt P31751). The experiment in a line: Inhibition of human recombinant AKT2 at 15 nM in presence of ATP by radiometric assay relative to control. The method in brief:
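Panel of 327 recombinant human kinases in radiometric activity assays, each screened in duplicate at a single inhibitor concentration; percent activity remaining relative to vehicle control, percent inhibition taken as 100 minus activity remaining.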

Assay [4] deals with T3, Serine/threonine-protein kinase NLK (Homo sapiens) (UniProt Q9UBE8).
T3 sequence (whole entry): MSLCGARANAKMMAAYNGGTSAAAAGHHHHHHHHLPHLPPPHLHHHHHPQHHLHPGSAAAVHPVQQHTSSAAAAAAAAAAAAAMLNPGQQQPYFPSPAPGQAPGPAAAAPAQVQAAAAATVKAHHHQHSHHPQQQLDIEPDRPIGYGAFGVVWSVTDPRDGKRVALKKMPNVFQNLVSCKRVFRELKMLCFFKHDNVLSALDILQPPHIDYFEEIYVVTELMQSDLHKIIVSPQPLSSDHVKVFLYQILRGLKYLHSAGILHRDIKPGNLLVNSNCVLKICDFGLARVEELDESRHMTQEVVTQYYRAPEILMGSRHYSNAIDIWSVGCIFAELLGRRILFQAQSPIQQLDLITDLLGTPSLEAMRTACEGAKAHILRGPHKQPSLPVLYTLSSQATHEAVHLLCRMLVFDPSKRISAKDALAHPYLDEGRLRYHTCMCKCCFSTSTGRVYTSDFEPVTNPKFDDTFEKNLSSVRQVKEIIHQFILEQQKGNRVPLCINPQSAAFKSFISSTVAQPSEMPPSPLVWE
Description: Inhibition of human recombinant NLK at 15 nM in presence of ATP by radiometric assay relative to control.

As usually defined, the inhibition is the percentage by which the read-out fell short of the control.

Chain of RAC-beta serine/threonine-protein kinase (Homo sapiens) (P31751 whole entry): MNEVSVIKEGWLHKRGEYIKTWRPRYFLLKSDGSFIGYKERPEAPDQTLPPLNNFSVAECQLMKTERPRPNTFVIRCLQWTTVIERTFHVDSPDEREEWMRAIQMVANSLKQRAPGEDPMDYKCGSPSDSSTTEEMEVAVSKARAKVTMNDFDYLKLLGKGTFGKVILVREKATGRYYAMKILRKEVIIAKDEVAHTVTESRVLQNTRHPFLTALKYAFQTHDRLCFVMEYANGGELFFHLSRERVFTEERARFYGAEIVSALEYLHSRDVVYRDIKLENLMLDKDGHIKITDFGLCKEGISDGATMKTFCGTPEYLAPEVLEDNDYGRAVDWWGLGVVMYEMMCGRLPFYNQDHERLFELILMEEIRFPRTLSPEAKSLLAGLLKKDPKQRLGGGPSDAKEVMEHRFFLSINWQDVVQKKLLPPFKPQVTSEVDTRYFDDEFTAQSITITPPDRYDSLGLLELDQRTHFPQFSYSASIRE

`O=C(N[C@@H](C1CC1)C(F)(F)F)c1cc(-c2cnn3cc(-c4ccc(F)cc4)cnc23)cs1`: the inhibition in assay [1] is 11%.

As for `CNC(=O)c1ccccc1Oc1nc(Nc2cc(OC)c(OC)c(OC)c2)ncc1Br`, the fold change (FC) in assay [2] was 0.14.

As to `CC(C)[C@H](NC(=O)c1cc(-c2cnn3cc(-c4ccc(OCCN5CCCCC5)cc4)cnc23)cs1)C(F)(F)F`, the inhibition in assay [3] was found to be 0%; in assay [4] it was 9%.
